Our source for the inhibition, GI50 and IC50 values is ChEMBL document CHEMBL4014345, “Development of Selective Clk1 and -4 Inhibitors for Cellular Depletion of Cancer-Relevant Proteins” (J Med Chem, 2017).

A value given as a limit tells only on which side of the number the result lay.

For assay [1], the target named is T1, Dual specificity protein kinase CLK1/CLK4 (Homo sapiens, UniProt Q9HAZ1+P49759). The assay is described as follows: Inhibition of CLK1/4 in human T24 cells assessed as down regulation of EGFR expression at 10 uM after 3 days by Western blot analysis relative to control. It is filed as cell-based. The method, boiled down:
(§1)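 T24 or MDA-MB-231 cells were grown in DMEM to 70% confluency. The medium was replaced with compound diluted in DMEM, and cells were kept 3 days. Total protein was immunoblotted with monoclonal antibodies in 3% BSA/PBS against EGFR, p70S6K α, PARP-1, ERK2, HDAC1, CD44, PCNA and GRP94.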
In general terms: A western blot detects proteins with antibodies after separation by electrophoresis.

Assay [2] concerns the target T1, Dual specificity protein kinase CLK1/CLK4. The assay is described as follows: Inhibition of CLK1/4 in human T24 cells assessed as down regulation of EGFR expression at 15 uM after 3 days by Western blot analysis relative to control. The class given is cell-based. The essentials: as §1
The target is the same in assay [3]. The assay can be described thus: Inhibition of CLK1/4 in human MDA-MB-231 cells assessed as down regulation of S6 kinase expression at 5 uM after 3 days by Western blot analysis relative to control. It is filed as cell-based. The method, boiled down: as §1
A further assay relates to T-24. The assay is described as follows: Cytotoxicity against human T24 cells assessed as growth inhibition after 5 days by MTT assay. It is filed as functional. The note with it: T-24, 120 h. The essentials: (§2)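 They were seeded at 5000 cells per well onto compound or DMSO (0.2% final). Plates were kept 5 days at 37 °C in 5% CO2 with no medium change, then read by MTT.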
A general note: Formazan colour is commonly taken as a measure of viable cells.

The target of assay [4] is T1, Dual specificity protein kinase CLK1/CLK4. The assay can be described thus: Inhibition of CLK1/4 in human MDA-MB-231 cells assessed as down regulation of S6 kinase expression after 3 days by Western blot analysis. The class given is cell-based. The essentials:
as §1

Assay [5] shares this target. The assay is described as follows: Inhibition of CLK1/4 in human T24 cells assessed as down regulation of EGFR expression after 3 days by Western blot analysis. The class given is cell-based. The essentials: as §1
Assay [6] shares this target. The assay is described as follows: Inhibition of CLK1/4 in human MDA-MB-231 cells assessed as down regulation of EGFR expression at 5 uM after 3 days by Western blot analysis relative to control. It is filed as cell-based. The method, boiled down:
as §1

For assay [7] the target is unchanged. The assay is described as follows: Inhibition of CLK1/4 in human MDA-MB-231 cells assessed as down regulation of EGFR expression at 10 uM after 3 days by Western blot analysis relative to control. It is filed as cell-based. The method, boiled down: as §1
For assay [8] the target is unchanged. The assay can be described thus: Inhibition of CLK1/4 in human MDA-MB-231 cells assessed as down regulation of S6 kinase expression at 20 uM after 3 days by Western blot analysis relative to control. It is filed as cell-based. The essentials: as §1
Assay [9] shares this target. The assay is described as follows: Inhibition of CLK1/4 in human MDA-MB-231 cells assessed as down regulation of EGFR expression after 3 days by Western blot analysis. The class given is cell-based. The essentials:
as §1

Assay [10] has the same target. The assay is described as follows: Inhibition of CLK1/4 in human MDA-MB-231 cells assessed as down regulation of EGFR expression at 20 uM after 3 days by Western blot analysis relative to control. The class given is cell-based. The method, boiled down: as §1
Assay [11] has the same target. The assay is described as follows: Inhibition of CLK1/4 in human T24 cells assessed as down regulation of HDAC1 expression at 10 uM after 3 days by Western blot analysis relative to control. It is filed as cell-based. The method, boiled down: as §1
The target is the same in assay [12]. The assay is described as follows: Inhibition of CLK1/4 in human T24 cells assessed as down regulation of HDAC1 expression at 5 uM after 3 days by Western blot analysis relative to control. It is filed as cell-based. The method, boiled down: as §1
For assay [13] the target is unchanged. The assay can be described thus: Inhibition of CLK1/4 in human T24 cells assessed as down regulation of EGFR expression at 5 uM after 3 days by Western blot analysis relative to control. The class given is cell-based. The method, boiled down: as §1
Assay [14] has the same target. The assay is described as follows: Inhibition of CLK1/4 in human T24 cells assessed as down regulation of HDAC1 expression at 15 uM after 3 days by Western blot analysis relative to control. It is filed as cell-based. The method, boiled down: as §1
Assay [15] concerns the target Dual specificity protein kinase CLK1 (Homo sapiens, UniProt P49759). The assay is described as follows: Inhibition of recombinant human GST-tagged Clk1 expressed in Escherichia coli at 100 nM using RS repeat substrate peptide after 15 mins in presence of [gamma-32]-ATP.
The next assay has as its system MDA-MB-231. The assay is described as follows: Cytotoxicity against human MDA-MB-231 cells assessed as growth inhibition after 5 days by MTT assay. The class given is functional. The note with it: MDA-MB-231, 120 h. The essentials:
as §2

The target of assay [16] is T1, Dual specificity protein kinase CLK1/CLK4. The assay is described as follows: Inhibition of CLK1/4 in human MDA-MB-231 cells assessed as down regulation of S6 kinase expression at 2.5 uM after 3 days by Western blot analysis relative to control. The class given is cell-based. The essentials: as §1
Assay [17] shares this target. The assay is described as follows: Inhibition of CLK1/4 in human T24 cells assessed as down regulation of HDAC1 expression after 3 days by Western blot analysis. The class given is cell-based. The method, boiled down:
as §1

For assay [18] the target is unchanged. The assay can be described thus: Inhibition of CLK1/4 in human MDA-MB-231 cells assessed as down regulation of S6 kinase expression at 10 uM after 3 days by Western blot analysis relative to control. It is filed as cell-based. The method, boiled down: as §1
Assay [19] has the same target. The assay can be described thus: Inhibition of CLK1/4 in human MDA-MB-231 cells assessed as down regulation of EGFR expression at 2.5 uM after 3 days by Western blot analysis relative to control. The class given is cell-based. The method, boiled down: as §1

Dual specificity protein kinase CLK1, sequence (P49759 whole entry, looked up): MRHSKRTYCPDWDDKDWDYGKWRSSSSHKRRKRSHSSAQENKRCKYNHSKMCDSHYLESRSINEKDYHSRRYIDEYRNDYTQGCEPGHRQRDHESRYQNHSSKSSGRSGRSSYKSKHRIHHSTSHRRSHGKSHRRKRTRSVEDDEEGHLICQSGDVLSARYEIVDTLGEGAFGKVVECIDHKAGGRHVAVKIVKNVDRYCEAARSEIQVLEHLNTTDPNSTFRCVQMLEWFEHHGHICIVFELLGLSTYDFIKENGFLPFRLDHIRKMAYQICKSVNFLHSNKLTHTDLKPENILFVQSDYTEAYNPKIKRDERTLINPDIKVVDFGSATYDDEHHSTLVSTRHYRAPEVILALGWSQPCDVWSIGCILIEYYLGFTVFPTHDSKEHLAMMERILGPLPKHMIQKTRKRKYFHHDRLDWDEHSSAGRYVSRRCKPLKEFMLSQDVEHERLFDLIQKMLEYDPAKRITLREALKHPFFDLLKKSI

Turning to `COc1ccc2sc(C(=O)NCc3cccc(F)c3)cc2c1`, the inhibition in assay [1] was 32.9%; in assay [2] it was 36.6%; in assay [3], 7.8%; in [6] it was 36.7%; in assay [7], 30.9%; in [8], 10.9%. For the same compound, the inhibition stood at 25.1% in [10]; 16.1% in [11]; 13.7% in assay [12]; 26% in assay [13]; 0% in assay [14]; 33.9% in [15]. For the same compound, the results for the inhibition in [16], in [18] and in assay [19] were 0%, 8% and 13.1%, respectively. The GI50 in the assay on T-24 and in the assay on MDA-MB-231 was more than 40 µM each time. Moreover, the IC50 in assay [4] was more than 20 µM; in assay [5] it was more than 15 µM; in assay [9], more than 20 µM; in assay [17], more than 15 µM.

As usually defined, the inhibition is the change of the read-out against control, counted positive when it falls. By GI50 is commonly meant the concentration at which growth is held to half of that of the control. As usually defined, the IC50 is the point on the concentration scale where inhibition reaches its midpoint.
